Among the data in ChEMBL document CHEMBL4513216, “Probing the Open Global Health Chemical Diversity Library for Multistage-Active Starting Points for Next-Generation Antimalarials” (ACS Infect Dis, 2020) are cytotoxicity values, retold here.

The series is described as follows: Toxicity liver stage against HepG2, at 10uM. It counts as cell-based. The arrangement: test concentration 10 uM, cell line HepG2-A16-CD81EGFP. The note with it: human, HepG2-A16-CD81EGFP cells; read-out: INHIBITION
In outline: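 Uninfected HepG2-A16-CD81EGFP cells, 3 × 10^3 per well, 1536-well, plated on prespotted compound at 10 μM final, parasite-free screening media added to match infected plates; puromycin 10 μM positive, DMSO 0.5% negative; run in parallel with 48 h PbLuc assay at 37 °C, 5% CO2; viability by CellTiter-Glo luminescence, normalized to controls.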
As for `c1ccc(CN2CC[C@@H]3O[C@@H](COCCN4CCCC4)CC[C@@H]32)nc1`, the cytotoxicity at 10 µM was -80.6%. For the molecule `CNC(=O)[C@H]1C[C@@H]2CN(S(=O)(=O)c3ccc(F)cc3)C[C@@H]2N1C`, the cytotoxicity at 10 µM is -2.97%. For `Cc1nn(C)c(C)c1C1CCCN1C(=O)CCNc1ncccn1` (stereo not drawn), the cytotoxicity at 10 µM was -7.37%. Under `CO[C@@H]1c2ccccc2C2(CCN(C(=O)CNS(C)(=O)=O)CC2)[C@H]1O` stands 11.1%; under `Cc1cc(C)nc(CN(C)C(=O)c2cccc(CCC(C)(C)O)c2)c1`, -3.25%.

For `O=C(NC1CCS(=O)(=O)C1)c1ccc(-c2ccc(F)cc2)s1` (stereo not drawn), the cytotoxicity at 10 µM is -2.32%.

Regarding `CCNC(c1ccc(CC)cc1)c1cccnc1` (stereo not drawn), the cytotoxicity at 10 µM is -5.4%.

On to `COc1cc(OC)c(C2CC(=O)Oc3cc(C)[nH]c(=O)c32)c(OC)c1` (stereo not drawn), for which the cytotoxicity at 10 µM is -6.24%. With `COCC(O)CNC(=O)c1cc(COc2ccc3c(c2)CCCC3)on1` (stereo not drawn), the cytotoxicity at 10 µM is -147%. Under `O=c1n(CC2CCCO2)nc(CC2CCNCC2)n1-c1ccccc1` (stereo not drawn) stands -3.49%; under `Cc1oc(-c2ccoc2)nc1CN1CCCCC1CCc1ccccc1` (stereo not drawn), -1.48%; under `COc1ccc(C(=O)C2CCCN(Cc3ccncc3)C2)c(OC)c1` (stereo not drawn), -15.7%. On to `COCCCN1CC2(CCN(C(=O)c3ncc(F)cc3F)CC2)CC1=O`, for which the cytotoxicity at 10 µM was -3.94%. Under `Cn1ncc2c(=O)[nH]c(CN3CCCC3CC(C)(C)C)nc21` (stereo not drawn) stands -1.09%. Under `COc1ccc(NC(=O)CCSc2ccc3nncn3n2)c(OC)c1` stands -15.3%; under `O=C1NC2(CCc3ccccc31)CCN(C(=O)c1cccnc1)C2` (stereo not drawn), 5.5%; under `O=C(CN1CCOC(c2ccc(Cl)c(Cl)c2)C1)NCc1ccco1` (stereo not drawn), -7.31%. Under `CN(Cc1cccc(Cl)c1)C(=O)Cn1nc(-c2ccc(F)cc2)oc1=O` stands -19.9%; under `O=C(c1cnccn1)N1CC[C@H]2[C@H]1CCN2S(=O)(=O)C1CC1`, -168%. `COCCCn1ccc(NC(=O)NCCn2ccnc2)n1`: the cytotoxicity at 10 µM is -2.14%. Under `O=C1CC(c2ccc(C(=O)O)cc2)c2ncn(-c3cccc(Cl)c3)c2N1` (stereo not drawn) stands -2.17%; under `COCCSCC(=O)NCc1ccc(N(C)C)nc1`, 9.15%; under `Cc1nc(N2CCOCC2)nc(C)c1NC(=O)COc1ccccc1`, 4.17%.

For the molecule `N#Cc1ccc(C(=O)N2CCC3(CC2)CC3)cc1`, the cytotoxicity at 10 µM was determined as 3.56%. For the molecule `O=C(NCC1CC1)[C@@H]1C[C@@H]2CCN(Cc3ccoc3)C[C@@H]2O1`, the cytotoxicity at 10 µM was -2.65%. On to `CC1CN(C(=O)C2(c3ccc(F)cc3F)CCOCC2)CCO1` (stereo not drawn), for which the cytotoxicity at 10 µM was -4.84%. Under `CCc1ncc(S(C)(=O)=O)c(C2CCCNC2)n1` (stereo not drawn) stands -14.2%; under `Cc1nn(C)c(C)c1CCC(=O)N1CCCC(n2cncn2)C1` (stereo not drawn), -1.4%; under `COCCC(=O)N1CC[C@@H]2O[C@@H](C)C[C@H]2C1`, -2.78%. Under `Cc1cnn(CC2CN(CC(=O)Nc3nnc(C)s3)CCO2)c1` (stereo not drawn) stands -0.472%; under `CN(CCO)Cc1nnc(C2CCN(C(=O)c3cccn3C)CC2)n1C`, -0.537%. Under `CN(Cc1nc(N)c2ccccc2n1)C1CCCN(c2cccnn2)C1` (stereo not drawn) stands -12.2%; under `Cc1nc(C)c(CNCC2CCCn3ccnc32)s1` (stereo not drawn), -14.6%. On to `Cc1cc(C)n2c(CCCNS(=O)(=O)c3ccc(F)cc3)nnc2n1`, for which the cytotoxicity at 10 µM was 2.38%.

As to `Cc1ccc(N2CCCN(C(=O)c3cc(CC(C)C)n[nH]3)CC2)nn1`, the cytotoxicity at 10 µM was -14.6%. Take `O=C(CCN1CCNCC1)N1CCC2(CC1)c1ccccc1CC2O` (stereo not drawn): the cytotoxicity at 10 µM was -9.43%. Under `O=C(NCc1nn(-c2ccccc2)c2c1CCC2)NC1CCOCC1` stands -8.72%. For `Cc1ccnc(NC(=O)C(C)Cn2cncn2)c1` (stereo not drawn), the cytotoxicity at 10 µM worked out at 0.298%.
